Results as given in ChEMBL document CHEMBL3860043, “Non-Acidic Free Fatty Acid Receptor 4 Agonists with Antidiabetic Activity” (J Med Chem, 2016).
Values after ≈ are worked out from the molar mass of the structure shown. Active and inactive are the calls of the source. The rule behind the calls is not given here.

How the values were obtained:
[1] = biological target: T1, Free fatty acid receptor 1 (Homo sapiens, UniProt O14842); test: Antagonist activity against human FFA1 expressed in human Flp-In T-REx293 cells assessed as as reduction in TUG424-induced response by Fura2-AM dye based calcium mobilization assay; assay type: functional, cell-based
T1 sequence (O14842 whole entry): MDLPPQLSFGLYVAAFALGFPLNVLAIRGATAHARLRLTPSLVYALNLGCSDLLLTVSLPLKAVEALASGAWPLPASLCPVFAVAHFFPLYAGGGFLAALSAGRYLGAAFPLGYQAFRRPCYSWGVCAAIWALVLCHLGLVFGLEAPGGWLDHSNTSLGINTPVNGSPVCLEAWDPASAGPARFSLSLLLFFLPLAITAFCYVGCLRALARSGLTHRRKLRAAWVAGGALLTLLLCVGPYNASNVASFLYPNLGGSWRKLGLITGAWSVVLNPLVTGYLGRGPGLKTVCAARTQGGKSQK
Outline: (§1)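 Flp-In T-REx 293 cells with inducible human FFA1, seeded at 50000 cells/well and induced with 100 ng/ml doxycycline after 3-4 h adherence. Next day loaded with Fura2-AM for 45 min, washed, then preincubated 15 min in HBSS with test ligand before 300 nM agonist challenge. Fura2 340:380 ratio change read at 510 nm emission. Inhibition expressed as % reduction of the agonist response.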

[2] = biological target: T2, Free fatty acid receptor 4 (Homo sapiens, UniProt Q5NUL3); test: Agonist activity at C-terminal YFP-tagged human FFA4 expressed in HEK293 cells in presence of coelentrazine h by BRET based beta-arrestin-2 interaction assay; assay type: cell-based
T2 sequence (Q5NUL3 whole entry): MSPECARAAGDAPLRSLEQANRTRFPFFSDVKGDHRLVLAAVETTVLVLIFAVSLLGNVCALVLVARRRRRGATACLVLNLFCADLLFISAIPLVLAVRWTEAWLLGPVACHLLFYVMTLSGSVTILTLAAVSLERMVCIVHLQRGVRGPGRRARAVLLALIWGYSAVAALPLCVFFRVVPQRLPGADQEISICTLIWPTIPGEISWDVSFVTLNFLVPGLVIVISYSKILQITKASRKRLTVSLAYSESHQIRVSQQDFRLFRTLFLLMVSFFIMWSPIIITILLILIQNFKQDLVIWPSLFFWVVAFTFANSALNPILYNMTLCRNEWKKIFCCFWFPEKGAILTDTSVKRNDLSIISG
Outline: (§2)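 HEK293 cells co-transfected with C-terminal eYFP-fused human FFA4 and β-arrestin-2–Renilla luciferase; plated 24 h post-transfection, used 24 h later. After an HBSS wash, coelenterazine h (2.5 µM) for 15 min, with ligands present for the final 5 min, 37 °C. BRET taken as the 535/475 nm emission ratio. Efficacy relative to 100 µM reference agonist. Three-parameter sigmoidal fits; mean ± S.E. of 2-4 independent experiments.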

[3] = biological target: T1, Free fatty acid receptor 1; test: Antagonist activity against human FFA1 expressed in human Flp-In T-REx293 cells assessed as as reduction in 300 nM TUG424-induced response by Fura2-AM dye based calcium mobilization assay relative to untreated control; assay type: functional, cell-based; outline: as §1
[4] = biological target: T3, Free fatty acid receptor 4 (Homo sapiens) (UniProt Q5NUL3); test: Agonist activity at C-terminal YFP-tagged human FFA4 expressed in HEK293 cells in presence of coelentrazine h by BRET based beta-arrestin-2 interaction assay relative to 100 uM […]; assay type: cell-based; outline: as §2
T3 sequence (whole entry): T2 sequence (Q5NUL3 whole entry)

Mus musculus = test: Reduction in plasma glucose level in mouse at 10 mg/kg, po dosed 15 mins before oral glucose challenge by OGTT method; assay type: functional, organism-based
Outline: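 Mice fasted 5 h and given compound orally at 10 mg/kg, 15 min before an oral glucose load of 3 g/kg. Tail-tip blood sampled under local anesthetic 30 min before and immediately before the load, and at 30, 60, 90, 120 and 180 min after it. Glucose measured in duplicate by glucose oxidase colorimetric assay; n=6 mice per group.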

[5] = Lipophilicity, log D of the compound at pH 7.4; assay type: physicochemical; details: buffer
[6] = Solubility in PBS buffer; assay type: physicochemical
[7] = biological target: T4, Free fatty acid receptor 4 (Mus musculus, UniProt Q7TMA4); test: Agonist activity mouse FFA4 by Gq-dependent calcium mobilization assay; assay type: functional
T4 sequence (Q7TMA4 whole entry): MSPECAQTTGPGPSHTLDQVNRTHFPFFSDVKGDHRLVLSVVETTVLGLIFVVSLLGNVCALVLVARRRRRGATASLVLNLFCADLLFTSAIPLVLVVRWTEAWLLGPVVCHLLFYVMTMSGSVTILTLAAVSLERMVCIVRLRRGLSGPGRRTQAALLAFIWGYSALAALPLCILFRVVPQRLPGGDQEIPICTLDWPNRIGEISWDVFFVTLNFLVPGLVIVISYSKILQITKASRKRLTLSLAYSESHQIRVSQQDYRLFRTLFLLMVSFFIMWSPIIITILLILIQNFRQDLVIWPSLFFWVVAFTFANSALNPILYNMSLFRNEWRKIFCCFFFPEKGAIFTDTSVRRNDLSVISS

[8] = biological target: T2, Free fatty acid receptor 4; test: Agonist activity at human FFA4 expressed in human Flp-In T-REx293 cells by Fura2-AM dye based calcium mobilization assay; assay type: functional, cell-based
Outline: (§3)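 Flp-In T-REx 293 cells with doxycycline-inducible human FFA4 seeded at 50000 cells/well and induced overnight with 100 ng/ml doxycycline. Loaded with Fura2-AM for 45 min, washed three times in HBSS, equilibrated 15 min, then ligand added. Emission at 510 nm with 340/380 nm excitation; response is the change in 340:380 ratio. Efficacy relative to 100 µM reference agonist; 2-4 independent experiments, sigmoidal fits.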

[9] = biological target: T3, Free fatty acid receptor 4 (Homo sapiens); test: Agonist activity at human FFA4 expressed in human Flp-In T-REx293 cells by Fura2-AM dye based calcium mobilization assay relative to 100 uM […]; assay type: functional, cell-based; outline: as §3
[10] = Solubility in FaSSIF solution; assay type: physicochemical
[11] = biological target: T1, Free fatty acid receptor 1; test: Antagonist activity against human FFA1 expressed in human Flp-In T-REx293 cells assessed as as reduction in TUG770-induced response by Fura2-AM dye based calcium mobilization assay; assay type: functional, cell-based
Outline: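 Antagonism measured in FFA1 Ca2+ mobilization with 20 nM TUG-770 as the stimulating agonist. Test ligand preincubated 15 min in HBSS before agonist addition. Read-out is the change in Fura2 340:380 ratio at 510 nm emission.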

SMILES: N#CCc1cccc(Oc2cc(F)cc(N3Cc4ccccc4S3(=O)=O)c2)c1
- IC50 [1]: 20000 nM
- EC50 ([2]; read-out: pEC50 (converted)): 5250 nM
- Imax [3]: 44%
- Emax [4]: 57%

SMILES: O=S1(=O)c2ccccc2CN1c1cc(F)cc(Oc2cccnc2)c1
- IC50 [1]: > 100000 nM
- Activity (Mus musculus): Active
- EC50 ([2]; read-out: pEC50 (converted)): 437 nM
- logD [5]: 3.12
- solubility [6]: 11 µM (≈ 3.92 µg/mL)
- EC50 [7]: 83.2 nM
- EC50 [8]: 302 nM
- Emax [9]: 115%
- Emax [4]: 107%

SMILES: O=S1(=O)c2ccccc2CN1c1cccc(Oc2ccccn2)c1
- IC50 [1]: > 100000 nM
- EC50 ([2]; read-out: pEC50 (converted)): 1550 nM
- EC50 [8]: 1020 nM
- Emax [9]: 93%
- Emax [4]: 102%

SMILES: N#Cc1ccccc1Oc1cc(F)cc(N2Cc3ccccc3S2(=O)=O)c1
- IC50 [1]: > 100000 nM
- EC50 ([2]; read-out: pEC50 (converted)): 16200 nM
- Emax [4]: 76%

SMILES: O=S(=O)(Nc1cc(F)cc(Oc2cccnc2)c1)c1ccc(F)cc1
- EC50 ([2]; read-out: pEC50 (converted)): 16600 nM
- Emax [4]: 39%

SMILES: O=S1(=O)c2ccccc2CN1c1cc(F)cc(Oc2ccccc2)c1
- IC50 [1]: 3890 nM
- EC50 [2]: < 10000 nM
- EC50 ([2]; read-out: pEC50 (converted)): 234 nM
- Imax [3]: 47%
- EC50 [8]: 380 nM
- Emax [9]: 78%
- Emax [4]: 101%

SMILES: Cc1ccccc1Oc1cc(F)cc(N2Cc3ccccc3S2(=O)=O)c1
- IC50 [1]: 44700 nM
- EC50 ([2]; read-out: pEC50 (converted)): 2690 nM
- Imax [3]: 71%
- Emax [4]: 42%

SMILES: COc1ccc(S(=O)(=O)Nc2c(C)cc(C)cc2C)cc1
- EC50 ([2]; read-out: pEC50 (converted)): 490 nM
- Emax [4]: 82%

SMILES: O=S1(=O)c2ccccc2CN1c1cc(Cl)cc(Oc2ccccn2)c1
- solubility [10]: 0.9 µM (≈ 0.336 µg/mL)
- EC50 ([2]; read-out: EC50): 40 nM
- EC50 ([2]; read-out: pEC50 (converted)): 138 nM
- solubility [6]: 0.1 µM (≈ 0.0373 µg/mL)
- EC50 [7]: 72.4 nM
- EC50 [8]: 38.9 nM
- Emax [9]: 78%
- IC50 [11]: > 100000 nM
- Emax [4]: 113%

SMILES: CCCCc1ccc(NS(=O)(=O)c2ccc(F)cc2)cc1
- IC50 [1]: 8130 nM
- EC50 ([2]; read-out: pEC50 (converted)): 5370 nM
- Imax [3]: 68%
- Emax [4]: 76%

SMILES: O=S1(=O)c2ccccc2CN1c1cc(F)cc(Oc2ccncc2)c1
- IC50 [1]: > 100000 nM
- EC50 ([2]; read-out: pEC50 (converted)): 1260 nM
- EC50 [8]: 1700 nM
- Emax [9]: 120%
- Emax [4]: 97%
